The compounds below were run on SK-OV-3 (assay: Growth inhibition of human SK-OV-3 cells incubated for 48 hrs by sulforhodamine B assay).
Type: functional
In short: (§1)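 NCI five-dose screen (0.01–100 µM; five concentrations plus control). Cells grown in RPMI 1640/5% FBS/2 mM L-glutamine and preincubated 24 h, with time-zero plates TCA-fixed. Drug exposure 48 h at 37 °C, followed by SRB protein staining and reading at 515 nm. GI50 is the concentration at [(Ti-Tz)/(C-Tz)]×100 = 50.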
COc1cc2nc(-c3ccc(C(F)(F)F)cc3)cc(OCCCN3CCOCC3)c2cc1OC was tested, and the GI50 was 5040 nM.

Each compound was assayed on 786-0 (assay: Growth inhibition of human 786-0 cells incubated for 48 hrs by sulforhodamine B assay).
Type: functional
In short: (§2)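 NCI five-dose screen covering 0.01–100 µM, prepared as 10-fold or ½-log dilutions from DMSO stock. Cells in RPMI 1640 with 5% FBS were exposed for 48 h at 37 °C after 24 h preincubation. Adherent cells were fixed with TCA (final 10%) and suspension cells were settled before fixing. Stain was SRB, read at 515 nm. GI50 = 50% reduction in net protein increase versus control, with Tz taken at drug addition.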
COc1cc2nc(-c3ccc(C(F)(F)F)cc3)cc(OCCCN3CCOCC3)c2cc1OC was tested, and the GI50 was 1760 nM.

The compounds below were run on U-251 (assay: Growth inhibition of human U-251 cells incubated for 48 hrs by sulforhodamine B assay).
Type: functional
In short: (§3)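 NCI five-dose assay, with drug stocks in DMSO diluted in medium to five concentrations (10-fold or ½-log series). Cells in RPMI 1640/5% FBS were pre-incubated 24 h, and time-zero plates were TCA-fixed at drug addition. After 48 h at 37 °C, cells were TCA-fixed, SRB-stained and read at 515 nm. GI50 is from [(Ti-Tz)/(C-Tz)]×100 = 50, TGI from Ti = Tz, and LC50 from [(Ti-Tz)/Tz]×100 = -50.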
COc1cc2nc(-c3ccc(C(F)(F)F)cc3)cc(OCCCN3CCOCC3)c2cc1OC gave a GI50 of 1400 nM.

What follows are compounds tested on COLO 205 (assay: Growth inhibition of human COLO 205 cells incubated for 48 hrs by sulforhodamine B assay).
Type: functional
In short: as §2
For COc1cc2nc(-c3ccc(C(F)(F)F)cc3)cc(OCCCN3CCOCC3)c2cc1OC, the GI50 was 529 nM.

These compounds were tested on SNB-19 (assay: Growth inhibition of human SNB-19 cells incubated for 48 hrs by sulforhodamine B assay).
Type: functional
In short: as §1
Compound COc1cc2nc(-c3ccc(C(F)(F)F)cc3)cc(OCCCN3CCOCC3)c2cc1OC has a GI50 of 2910 nM.

These compounds were tested on BT-549 (assay: Growth inhibition of human BT-549 cells incubated for 48 hrs by sulforhodamine B assay).
Type: functional
In short: as §2
Compound COc1cc2nc(-c3ccc(C(F)(F)F)cc3)cc(OCCCN3CCOCC3)c2cc1OC has a GI50 of 5000 nM.

What follows are compounds tested on SN12C (assay: Growth inhibition of human SN12C cells incubated for 48 hrs by sulforhodamine B assay).
Type: functional
In short: as §1
Compound COc1cc2nc(-c3ccc(C(F)(F)F)cc3)cc(OCCCN3CCOCC3)c2cc1OC has a GI50 of 675 nM.

What follows are compounds tested on SW-620 (assay: Growth inhibition of human SW-620 cells incubated for 48 hrs by sulforhodamine B assay).
Type: functional
In short: as §3
In the case of COc1cc2nc(-c3ccc(C(F)(F)F)cc3)cc(OCCCN3CCOCC3)c2cc1OC, the GI50 is reported as 3510 nM.

These compounds were tested on PC-3 (assay: Growth inhibition of human PC-3 cells incubated for 48 hrs by sulforhodamine B assay).
Type: functional
In short: as §1
In the case of COc1cc2nc(-c3ccc(C(F)(F)F)cc3)cc(OCCCN3CCOCC3)c2cc1OC, the GI50 is reported as 2190 nM.

What follows are compounds tested on SNB-75 (assay: Growth inhibition of human SNB-75 cells incubated for 48 hrs by sulforhodamine B assay).
Type: functional
In short: as §1
COc1cc2nc(-c3ccc(C(F)(F)F)cc3)cc(OCCCN3CCOCC3)c2cc1OC was tested, and the GI50 was 2460 nM.

These compounds were tested on RXF 393 (assay: Growth inhibition of human RXF 393 cells incubated for 48 hrs by sulforhodamine B assay).
Type: functional
In short: as §1
COc1cc2nc(-c3ccc(C(F)(F)F)cc3)cc(OCCCN3CCOCC3)c2cc1OC gave a GI50 of 706 nM.

What follows are compounds tested on Hs-578T (assay: Growth inhibition of human HS-578T cells incubated for 48 hrs by sulforhodamine B assay).
Type: functional
In short: as §2
For COc1cc2nc(-c3ccc(C(F)(F)F)cc3)cc(OCCCN3CCOCC3)c2cc1OC, the GI50 was 2250 nM.

What follows are compounds tested on SF-268 (assay: Growth inhibition of human SF-268 cells incubated for 48 hrs by sulforhodamine B assay).
Type: functional
In short: as §1
With COc1cc2nc(-c3ccc(C(F)(F)F)cc3)cc(OCCCN3CCOCC3)c2cc1OC the GI50 was 5700 nM.

What follows are compounds tested on HCT-29 (assay: Growth inhibition of human […] cells incubated for 48 hrs by sulforhodamine B assay).
Type: functional
In short: as §2
For COc1cc2nc(-c3ccc(C(F)(F)F)cc3)cc(OCCCN3CCOCC3)c2cc1OC, the GI50 was 540 nM.

Each compound was assayed on ACHN (assay: Growth inhibition of human ACHN cells incubated for 48 hrs by sulforhodamine B assay).
Type: functional
In short: as §2
Work on COc1cc2nc(-c3ccc(C(F)(F)F)cc3)cc(OCCCN3CCOCC3)c2cc1OC yielded a GI50 of 2010 nM.

What follows are compounds tested on MDA-MB-468 (assay: Growth inhibition of human MDA-MB-468 cells incubated for 48 hrs by sulforhodamine B assay).
Type: functional
In short: as §2
With COc1cc2nc(-c3ccc(C(F)(F)F)cc3)cc(OCCCN3CCOCC3)c2cc1OC the GI50 was 1240 nM.

Each compound was assayed on HL-60(TB) (assay: Growth inhibition of human HL-60(TB) cells incubated for 48 hrs by sulforhodamine B assay).
Type: functional
In short: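 NCI-60 five-dose screen. Cells in RPMI 1640 with 5% FBS and 2 mM L-glutamine were plated at 5000–40,000 cells/well and preincubated 24 h at 37 °C, 5% CO2. Drugs in DMSO were given at five serial 10-fold or ½-log dilutions for 48 h. Adherent cells fixed with 10% TCA (final); suspension cells fixed after settling. SRB stained; A515. GI50 from [(Ti-Tz)/(C-Tz)]x100 = 50.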
With COc1cc2nc(-c3ccc(C(F)(F)F)cc3)cc(OCCCN3CCOCC3)c2cc1OC the GI50 was 9580 nM.

These compounds were tested on EKVX (assay: Growth inhibition of human EKVX cells incubated for 48 hrs by sulforhodamine B assay).
Type: functional
In short: as §2
COc1cc2nc(-c3ccc(C(F)(F)F)cc3)cc(OCCCN3CCOCC3)c2cc1OC gave a GI50 of 1610 nM.

The compounds below were run on LOX IMVI (assay: Growth inhibition of human LOX IMVI cells incubated for 48 hrs by sulforhodamine B assay).
Type: functional
In short: as §2
COc1cc2nc(-c3ccc(C(F)(F)F)cc3)cc(OCCCN3CCOCC3)c2cc1OC was tested, and the GI50 was 141 nM and the TGI was 324 nM.

These compounds were tested on KM12 (assay: Growth inhibition of human KM12 cells incubated for 48 hrs by sulforhodamine B assay).
Type: functional
In short: as §2
For COc1cc2nc(-c3ccc(C(F)(F)F)cc3)cc(OCCCN3CCOCC3)c2cc1OC, the GI50 was 3420 nM.
